Screening data from PubChem.
RGS4 block: inhibitors of human RGS4. HEK293 M3R/RGS4 inducible, Fluo-4 calcium flux; stronger effect = higher value; triggered by carbachol at its EC20. B-score at 10 µM. 310,000 tested, 0.45% active. AID 463165;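 active = B-score, a plate-corrected calcium signal, over three deviations above library mean, with baseline fluorescence within five deviations of library mean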;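 note: RGS4 expression induced by doxycycline in cells with stable M3 receptor; B-score is computed from the integrated fluorescence ratio over baseline after carbachol; higher B-score means a larger calcium signal and so more RGS4 inhibition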
Target sequence (P49798 whole entry, looked up): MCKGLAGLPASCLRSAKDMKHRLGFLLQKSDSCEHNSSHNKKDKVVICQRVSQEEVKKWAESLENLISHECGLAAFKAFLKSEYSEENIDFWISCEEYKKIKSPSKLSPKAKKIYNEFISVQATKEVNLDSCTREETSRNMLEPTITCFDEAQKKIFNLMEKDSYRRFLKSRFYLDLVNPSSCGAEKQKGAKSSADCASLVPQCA
MrgX1 antagonist: blocks BAM8-22 activation of human MrgX1 receptor; Q96LB2; MRGX1-HEK293 calcium flux, Fluo-4, BAM8-22 antagonism; stronger effect = lower value; B-score at 10 µM; 310,000 tested, 1.3% active; AID 588676;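 active = calcium-response B-score plate-corrected more than 3 library SD below zero, starting fluorescence within 5 deviations, no agonist response on first addition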;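 note: peak minus trough fluorescence over baseline after final BAM8-22 challenge near maximal dose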
Target sequence (Q96LB2 whole entry, looked up): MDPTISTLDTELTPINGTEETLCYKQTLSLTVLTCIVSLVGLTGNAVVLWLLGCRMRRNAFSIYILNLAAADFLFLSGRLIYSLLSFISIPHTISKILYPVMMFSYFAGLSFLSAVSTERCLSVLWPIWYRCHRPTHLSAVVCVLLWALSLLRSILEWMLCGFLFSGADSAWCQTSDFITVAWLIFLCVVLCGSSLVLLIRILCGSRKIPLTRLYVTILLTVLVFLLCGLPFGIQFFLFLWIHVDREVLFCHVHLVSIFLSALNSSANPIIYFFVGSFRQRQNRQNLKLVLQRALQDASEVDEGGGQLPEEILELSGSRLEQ
MrgX1 ag: agonists of human MrgX1 receptor; MrgX1-HEK293 cells, Fluo-4 calcium fluorescence, agonist mode; stronger effect = higher value; 310,000 tested, 0.44% active; Q96LB2; B-score at 10 µM;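 active = calcium response B-score plate-corrected fluorescence ratio at least 3 library SD, with starting fluorescence B-score inside 5 SD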
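Test system: Stable human MrgX1 HEK293 cell line | Schedule: Overnight plating before 1 h dye loading | Read-out basis: Baseline-normalised fluorescence change ratio, B-scored | Detection: Kinetic calcium dye fluorescence, Fluo-4 NW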
MrgX1 allo act: human MrgX1 positive allosteric modulation, primary screen; AID 588675; MrgX1-HEK293, Fluo-4 calcium flux, FDSS; stronger effect = higher value; 310,000 tested, 0.63% active; Q96LB2; B-score at 10 µM;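 active = plate-corrected calcium response at least 3 library SD above typical, normal starting fluorescence, not activating the receptor alone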;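 note: compound read alongside a low EC10 to EC30 dose of BAM8-22 agonist; peak minus trough fluorescence over baseline measured at the second addition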
RGS4 act: potentiators or activators of RGS4 | HEK293 M3R/inducible RGS4, carbachol calcium flux Fluo4; stronger effect = lower value | B-score at 10 µM | 310,000 tested, 0.92% active | AID 463111;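 active = B-score of the integrated calcium signal more than 4 SD below the library mean, with starting fluorescence not abnormally high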;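 note: negative B-score means reduced calcium response which marks RGS4 activation or potentiation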
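System: HEK293 FlpIn-TREx cells, stable M3R, doxycycline-inducible RGS4. Timing: overnight RGS4 induction, 30 min dye load 37 °C, 20 min compound RT. Also added: carbachol, ECmax concentration. Measured by: Fluo4 fluorescence kinetic imaging of calcium. Evaluation: integrated calcium ratio converted to B score.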
RGS4 inh valid: validation of RGS4 inhibitors. calcium response, % at 10 µM. shares compounds with RGS4 block. 1,700 tested, 65% active. HEK293 M3R/RGS4, carbachol calcium Fluo-4 fluorescence; carbachol added at its EC20; 0 = buffer wells, 100 = carbachol control;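 active = duplicate-averaged calcium response above the buffer-only control mean plus 5 SD of those controls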;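 note: integrated fluorescence ratio F max minus min over baseline F0; higher response in RGS4-induced cells means RGS4 inhibition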
M3R Ca ctr: counter-screen for RGS4 inhibitors: effect in non-induced cells | shares compounds with RGS4 block | HEK293 M3R non-induced, carbachol calcium Fluo-4; submaximal (EC20) carbachol stimulus; buffer wells 0%, carbachol control wells 100% | activity (percent), % at 10 µM | 1,900 tested, 20% active; call rule not given here;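 note: RGS4 induction absent so cells express M3R without RGS4; higher means more calcium signal and flags a non-specific hit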
M3R basal Ca ctr: second RGS4 inhibitor counter-screen in uninduced cells lacking carbachol | 1,900 tested, 22% active | HEK293 M3R/RGS4 non-induced, Fluo-4 calcium, no carbachol; normalised: buffer wells 0%, carbachol wells 100% | calcium response (agonist-mode artifact), % at 10 µM | AID 493001 | shares compounds with RGS4 block;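 active = duplicate-averaged calcium rise in uninduced cells above buffer wells' mean plus 5 SD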
* marks the source's active call; other numbers are inactive results; i = inactive; x = not tested or not shown. This is a sample that favours compounds with a hit; in the whole collection about 3.5% have one here.

SMILES | RGS4 block | MrgX1 antagonist | MrgX1 ag | MrgX1 allo act | RGS4 act | RGS4 inh valid | M3R Ca ctr | M3R basal Ca ctr
COc1ccc(NC(=O)CCn2cccc2)c(OC)c1 | i | i | i | i | i | x | x | x
CCCOc1ccc(/C=c2\sc3nc(-c4ccco4)nn3c2=O)cc1OCC | i | i | i | i | i | i | i | 154%*
FC(F)Sc1ccc(NC(=S)NC(c2ccccc2)c2ccccc2)cc1 | i | i | i | i | i | x | x | x
Nc1nc2ccc(S(=O)(=O)c3ccc4nc(N)sc4c3)cc2s1 | 6.3* | i | i | i | i | i | i | i
C/C(CC(=O)Nc1ccc2c(c1)OCCO2)=N\NC(=O)COc1ccc(Cl)c(C)c1 | i | i | i | i | i | x | x | x
COc1nn(-c2ccccc2)c(=O)c(Cl)c1Cl | 5* | i | i | i | i | 10%* | i | i
Cc1ccc(-n2ncc3c(=O)[nH]c(SCC(=O)N4CCCc5ccccc54)nc32)cc1 | i | i | i | i | i | x | i | i
CCOc1ccc(N2CC(C(=O)Nc3nnc(Cc4ccccc4)s3)CC2=O)cc1 (configuration not stated) | i | i | i | i | i | x | x | x
COc1ccc(C(=O)NC2CC2)cc1OC1CCN(Cc2cc(C)c(C)cc2C)CC1 | i | i | i | i | i | x | x | x
Cc1nn2c(-c3ccccn3)ccnc2c1Br | i | i | i | i | i | x | x | x
NC(=O)CC(NC(=O)Cc1ccc(Br)cc1)c1ccc(NC2CCCCCC2)c([N+](=O)[O-])c1 (configuration not stated) | i | i | i | i | i | i | i | i
COc1cc(C2C(C#N)=C(N)Oc3c2c(-c2ccccc2)nn3-c2ccccc2)cc(OC)c1OC (configuration not stated) | i | i | i | i | i | x | i | i
CCOC(=O)C1=C(CS(=O)(=O)c2ccc(F)cc2)NC(=O)NC1c1ccc(O)c(O)c1 (configuration not stated) | i | i | i | i | i | x | x | x
NNc1nc(Nc2ccc([N+](=O)[O-])cc2)nc(N2CCCCCC2)n1 | 5.7* | i | i | i | i | i | i | i
Cc1ccc2[nH]c3c(N4CCCCCC4)ncnc3c2c1 | i | x | x | x | i | x | x | x
O=S(=O)(Nc1ccc(O)c2ccccc12)c1cccs1 | 8.1* | i | i | i | i | 37%* | i | i
C#CCOC(=O)Nc1cc(C)n(-c2ccccc2)n1 | i | i | i | i | i | x | x | x
Cc1ccc(-c2ocnc2C(=O)N2CCOCC2)cc1 | i | i | i | i | i | x | x | x
COC(=O)C1=C(CS(=O)(=O)c2ccc(C)cc2)NC(=O)NC1c1ccc(OC)c(OC)c1 (configuration not stated) | i | i | i | i | i | i | i | i
C/C(=N\N=C(/N)SC1CC(=O)N(c2ccc(Cl)c(Cl)c2)C1=O)c1cccs1 (configuration not stated) | 6.4* | i | i | i | i | 5.5%* | i | i
COc1ccc(C(C[N+](=O)[O-])c2c(-c3ccccc3)cc3ccccn23)c(OC)c1 (configuration not stated) | i | i | 54* | i | i | i | i | 20%*
NC(N)=NC(=O)c1nc(Cl)c(N)nc1N | i | i | i | i | i | x | x | x
O=C(CN1C(=O)COc2ccc(Cl)cc21)NC1CC1 | i | i | i | i | i | x | x | x
COc1cccc(CNC(=O)CN2C(=O)CSc3ccc(S(=O)(=O)N4CCCCC4)cc32)c1 | i | i | i | i | i | x | x | x
COc1cc(NS(=O)(=O)c2ccc(Nc3nc(-c4ccccn4)cs3)cc2)nc(OC)n1 | i | i | i | i | i | x | i | i
SMILES | RGS4 block | MrgX1 antagonist | MrgX1 ag | MrgX1 allo act | RGS4 act | RGS4 inh valid | M3R Ca ctr | M3R basal Ca ctr
Cc1cccc(NCC(=O)N/N=C\c2cccc(Oc3ccccc3)c2)c1 | i | i | i | i | i | x | i | i
COc1ccc(CCC(=O)NCCS(=O)(=O)N2CCN(c3ccc(F)cc3)CC2)cc1 | i | i | i | i | i | x | x | x
O=C1NC(c2ccc(-c3ccccc3[N+](=O)[O-])o2)C(C(=O)c2ccc(F)cc2)C(O)(C(F)(F)F)N1 (configuration not stated) | i | i | i | i | i | x | 32%* | 7.5%*
CCCOc1ccc(-c2c(C(=O)N/N=C/c3ccc(C)cc3)nnn2-c2nonc2N)cc1 | i | i | i | i | i | x | 39%* | i
Cc1cccc(NC(=O)CCCCCN2C(=O)[C@@H]3Cc4ccccc4CN3C2=O)c1 | i | i | i | i | i | x | x | x
COc1ccc(Cl)cc1NC(=O)C(C)OC(=O)c1ccc(NS(=O)(=O)c2ccc3[nH]c(=O)[nH]c3c2)cc1 (configuration not stated) | 11* | i | i | i | i | 46%* | i | i
C=CCN1C(=O)/C(=C/c2ccc(OCC(=O)O)cc2)S/C1=N/c1nccs1 | i | i | i | i | i | x | x | x
CCOC(=O)[C@@H]1[C@H]2COc3ccc(Br)cc3[C@H]2N2C(=O)N(c3cccc(Cl)c3)C(=O)[C@]12C | i | i | i | i | i | i | i | i
NC(=O)CC(NC(=O)Cc1ccc(Cl)cc1)c1ccc(NC2CCCCCCC2)c([N+](=O)[O-])c1 (configuration not stated) | 4.7* | i | i | i | i | 11%* | i | i
C/C(=N\NC(=O)c1c(Cl)cnn1C)c1ccc(NC(=O)c2ccncc2)cc1 | 9.6* | i | i | i | i | i | i | i
CSc1nc(-c2ccccc2)nn1C(=O)c1ccco1 | i | i | i | i | i | i | i | i
